{"source": "ChEMBL document CHEMBL4411272", "about": "“Design, synthesis and biological evaluation of AZD9291 derivatives as selective and potent EGFRL858R/T790M inhibitors” (Eur J Med Chem, 2019)", "key": {"[1]": {"tested_on": "A549", "assay": "Cell cycle arrest in human A549 cells assessed as accumulation of cells at S phase at 1.80 uM after 24 hrs by propidium iodide staining-based flow cytometric analysis (reference value: 32.13%)", "assay_type": "functional", "how_it_was_run": "(§1)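 A549 cells seeded at 1×10^5 per well, grown 24 h, then treated 24 h with vehicle (0.1% DMSO) or compound at several concentrations. Cells fixed in ice-cold 70% ethanol at 4 °C for 12 h, washed in PBS, treated with 1 mg/mL RNase for 30 min at 37 °C, stained with propidium iodide 30 min in the dark. DNA content measured by flow cytometry.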"}, "[2]": {"tested_on": "A549", "assay": "Cell cycle arrest in human A549 cells assessed as accumulation of cells at S phase at 0.72 uM after 24 hrs by propidium iodide staining-based flow cytometric analysis (reference value: 32.13%)", "assay_type": "functional", "how_it_was_run": "as §1"}, "[3]": {"tested_on": "A549", "assay": "Cell cycle arrest in human A549 cells assessed as accumulation of cells at G0/G1 phase at 0.72 uM after 24 hrs by propidium iodide staining-based flow cytometric analysis (reference value: 65.22%)", "assay_type": "functional", "how_it_was_run": "as §1"}, "[4]": {"species": "Homo sapiens", "assay": "Selectivity ratio of IC50 for wild-type EGFR (unknown origin) to IC50 for EGFR T790M/L858R double mutant (unknown origin)"}, "[5]": {"tested_on": "NCI-H1975", "assay": "Induction of apoptosis in human NCI-H1975 assessed as induction of membrane damage at 0.25 uM by H33342 staining-based inverted fluorescence microscopic analysis", "assay_type": "functional, cell-based", "how_it_was_run": "(§2)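 H1975 cells stained with Hoechst 33342 after treatment, alongside an untreated control. Nuclear blue fluorescence, dye uptake, chromatin condensation and cell structure viewed under an inverted fluorescence microscope.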"}, "[6]": {"molecular_target": "Epidermal growth factor receptor (Homo sapiens, UniProt P00533, L858R/T790M)", "sequence (P00533 25-1210 T790M/L858R limits assumed)": "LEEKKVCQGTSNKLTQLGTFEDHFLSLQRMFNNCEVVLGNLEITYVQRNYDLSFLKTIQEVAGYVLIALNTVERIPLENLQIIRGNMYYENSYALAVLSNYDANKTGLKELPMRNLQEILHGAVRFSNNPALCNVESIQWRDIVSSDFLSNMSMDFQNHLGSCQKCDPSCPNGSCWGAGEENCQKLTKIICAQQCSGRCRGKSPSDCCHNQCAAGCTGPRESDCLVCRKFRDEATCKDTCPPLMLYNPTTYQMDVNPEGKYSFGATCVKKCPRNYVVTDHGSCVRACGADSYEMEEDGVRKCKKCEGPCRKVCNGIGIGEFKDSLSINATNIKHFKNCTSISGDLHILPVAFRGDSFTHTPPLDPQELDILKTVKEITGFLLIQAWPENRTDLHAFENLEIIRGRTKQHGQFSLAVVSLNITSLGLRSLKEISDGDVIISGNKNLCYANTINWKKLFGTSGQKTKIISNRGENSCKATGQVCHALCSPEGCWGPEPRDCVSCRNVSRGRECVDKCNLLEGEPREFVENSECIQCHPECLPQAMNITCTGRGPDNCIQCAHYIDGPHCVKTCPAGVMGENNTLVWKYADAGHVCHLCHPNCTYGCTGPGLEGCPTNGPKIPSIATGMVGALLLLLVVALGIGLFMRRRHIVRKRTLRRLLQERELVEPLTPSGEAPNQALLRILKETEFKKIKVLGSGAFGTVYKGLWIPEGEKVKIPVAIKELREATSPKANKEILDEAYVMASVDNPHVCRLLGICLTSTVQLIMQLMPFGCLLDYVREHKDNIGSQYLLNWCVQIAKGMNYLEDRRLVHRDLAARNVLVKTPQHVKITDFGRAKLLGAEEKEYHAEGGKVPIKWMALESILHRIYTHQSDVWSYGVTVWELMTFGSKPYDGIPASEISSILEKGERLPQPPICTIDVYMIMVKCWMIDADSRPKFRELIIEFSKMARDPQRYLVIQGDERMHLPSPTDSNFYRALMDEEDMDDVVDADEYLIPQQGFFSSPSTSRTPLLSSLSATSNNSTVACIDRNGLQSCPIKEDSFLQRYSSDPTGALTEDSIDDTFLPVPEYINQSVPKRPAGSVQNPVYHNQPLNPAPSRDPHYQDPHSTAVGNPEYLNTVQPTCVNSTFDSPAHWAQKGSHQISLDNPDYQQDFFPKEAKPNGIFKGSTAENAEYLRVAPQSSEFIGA", "assay": "Inhibition of EGFR T790M/L858R double mutant (unknown origin) using substrate-biotin by ELISA-based mobility shift assay"}, "[7]": {"tested_on": "NCI-H1975", "assay": "Induction of apoptosis in human NCI-H1975 at 0.25 uM by acridine orange staining-based fluorescence assay", "assay_type": "functional, cell-based", "how_it_was_run": "(§3)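 H1975 cells stained with acridine orange after treatment, alongside an untreated control group. Cell and chromatin morphology assessed by fluorescence imaging.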"}, "[8]": {"tested_on": "A549", "assay": "Cell cycle arrest in human A549 cells assessed as accumulation of cells at G2/M phase at 0.72 uM after 24 hrs by propidium iodide staining-based flow cytometric analysis (reference value: 2.65%)", "assay_type": "functional", "how_it_was_run": "as §1"}, "[9]": {"tested_on": "NCI-H1975", "assay": "Induction of apoptosis in human NCI-H1975 assessed as formation of cells with sharp edge at 0.25 uM by acridine orange staining-based fluorescence assay", "assay_type": "functional, cell-based", "how_it_was_run": "as §3"}, "[10]": {"tested_on": "NCI-H1975", "assay": "Induction of apoptosis in human NCI-H1975 assessed as induction of chromatin shrinkage at 0.25 uM by acridine orange staining-based fluorescence assay", "assay_type": "functional, cell-based", "how_it_was_run": "as §3"}, "[11]": {"molecular_target": "Epidermal growth factor receptor (Homo sapiens, UniProt P00533)", "sequence (P00533 whole entry)": "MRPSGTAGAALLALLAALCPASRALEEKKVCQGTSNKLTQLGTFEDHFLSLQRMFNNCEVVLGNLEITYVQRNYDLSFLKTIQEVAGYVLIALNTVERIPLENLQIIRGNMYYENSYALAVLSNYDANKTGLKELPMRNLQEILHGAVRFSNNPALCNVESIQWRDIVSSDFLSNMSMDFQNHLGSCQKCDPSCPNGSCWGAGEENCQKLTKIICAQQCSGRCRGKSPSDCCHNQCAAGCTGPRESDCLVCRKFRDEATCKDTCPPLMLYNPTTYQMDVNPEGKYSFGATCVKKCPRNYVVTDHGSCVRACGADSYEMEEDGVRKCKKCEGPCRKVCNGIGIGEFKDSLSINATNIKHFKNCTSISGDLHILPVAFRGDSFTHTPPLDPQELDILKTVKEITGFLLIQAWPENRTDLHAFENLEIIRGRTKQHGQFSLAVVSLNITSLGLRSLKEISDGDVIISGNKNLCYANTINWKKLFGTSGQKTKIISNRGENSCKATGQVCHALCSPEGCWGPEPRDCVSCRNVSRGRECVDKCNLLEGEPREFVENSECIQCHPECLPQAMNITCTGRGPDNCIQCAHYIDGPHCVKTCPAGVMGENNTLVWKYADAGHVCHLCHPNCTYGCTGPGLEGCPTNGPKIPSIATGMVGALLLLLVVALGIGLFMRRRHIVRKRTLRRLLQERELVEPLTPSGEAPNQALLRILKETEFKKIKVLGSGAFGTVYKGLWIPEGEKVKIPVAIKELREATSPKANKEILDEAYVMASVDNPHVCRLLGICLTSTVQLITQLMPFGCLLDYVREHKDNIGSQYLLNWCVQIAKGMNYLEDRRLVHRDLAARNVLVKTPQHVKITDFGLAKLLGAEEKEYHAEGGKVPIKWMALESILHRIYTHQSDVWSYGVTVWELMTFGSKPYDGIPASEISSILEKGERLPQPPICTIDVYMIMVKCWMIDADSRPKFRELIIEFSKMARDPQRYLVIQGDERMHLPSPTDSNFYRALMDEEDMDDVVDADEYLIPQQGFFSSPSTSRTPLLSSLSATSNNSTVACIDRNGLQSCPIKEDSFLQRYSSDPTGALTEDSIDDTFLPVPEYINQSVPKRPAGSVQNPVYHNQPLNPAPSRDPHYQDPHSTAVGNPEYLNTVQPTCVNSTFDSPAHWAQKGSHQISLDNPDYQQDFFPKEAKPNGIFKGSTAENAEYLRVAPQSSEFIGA", "assay": "Inhibition of wild-type EGFR (unknown origin) using substrate-biotin by ELISA-based mobility shift assay"}, "[12]": {"tested_on": "A549", "assay": "Cell cycle arrest in human A549 cells assessed as accumulation of cells at G0/G1 phase at 1.80 uM after 24 hrs by propidium iodide staining-based flow cytometric analysis (reference value: 65.22%)", "assay_type": "functional", "how_it_was_run": "as §1"}, "[13]": {"tested_on": "NCI-H1975", "assay": "Induction of apoptosis in human NCI-H1975 assessed as induction of cell structure destruction at 0.25 uM by H33342 staining-based inverted fluorescence microscopic analysis", "assay_type": "functional", "how_it_was_run": "as §2"}, "[14]": {"tested_on": "A549", "assay": "Antiproliferative activity against human A549 cells after 72 hrs by MTT assay", "assay_type": "functional, cell-based", "conditions": "A549, 72 h", "how_it_was_run": "(§4)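 MTT assay; cells grown as monolayers in DMEM or RPMI1640 with 10% FBS at 37 °C, 5% CO2 for 24 h, then compound added for 72 h. MTT at 5 μg/mL for 4 h at 37 °C, formazan dissolved in DMSO, absorbance read at 492 nm with 630 nm reference. Each compound tested three times per line; IC50 from averaged determinations.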"}, "[15]": {"tested_on": "A549", "assay": "Cell cycle arrest in human A549 cells assessed as accumulation of cells at G0/G1 phase at 0.36 uM after 24 hrs by propidium iodide staining-based flow cytometric analysis (reference value: 65.22%)", "assay_type": "functional", "how_it_was_run": "as §1"}, "[16]": {"tested_on": "A549", "assay": "Cell cycle arrest in human A549 cells assessed as accumulation of cells at G2/M phase at 0.36 uM after 24 hrs by propidium iodide staining-based flow cytometric analysis (reference value: 2.65%)", "assay_type": "functional", "how_it_was_run": "as §1"}, "[17]": {"tested_on": "NCI-H1975", "assay": "Induction of apoptosis in human NCI-H1975 assessed as induction of chromatin shrinkage at 0.25 uM by H33342 staining-based inverted fluorescence microscopic analysis", "assay_type": "functional, cell-based", "how_it_was_run": "as §2"}, "[18]": {"tested_on": "A549", "assay": "Cell cycle arrest in human A549 cells assessed as accumulation of cells at S phase at 0.36 uM after 24 hrs by propidium iodide staining-based flow cytometric analysis (reference value: 32.13%)", "assay_type": "functional", "how_it_was_run": "as §1"}, "[19]": {"tested_on": "NCI-H1975", "assay": "Antiproliferative activity against human NCI-H1975 cells after 72 hrs by MTT assay", "assay_type": "functional, cell-based", "conditions": "NCI-H1975, 72 h", "how_it_was_run": "as §4"}, "[20]": {"tested_on": "HepG2", "assay": "Antiproliferative activity against human HepG2 cells after 72 hrs by MTT assay", "assay_type": "functional, cell-based", "conditions": "HepG2, 72 h", "how_it_was_run": "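MTT assay; cells grown as monolayers in DMEM or RPMI1640 with 10% FBS at 37 °C, 5% CO2 for 24 h, then compound added for 72 h. Each compound tested three times per line; IC50 from averaged determinations.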"}, "[21]": {"tested_on": "A549", "assay": "Cell cycle arrest in human A549 cells assessed as accumulation of cells at G2/M phase at 1.80 uM after 24 hrs by propidium iodide staining-based flow cytometric analysis (reference value: 2.65%)", "assay_type": "functional", "how_it_was_run": "as §1"}, "[22]": {"tested_on": "A549", "assay": "Cell cycle arrest in human A549 cells assessed as accumulation at G2/M phase after 24 hrs by propidium iodide staining-based flow cytometric analysis", "assay_type": "functional", "how_it_was_run": "as §1"}}, "note": "pIC50: −log10 of the molar value. Activity calls are given as the source filed them. The calls are words filed in the database; no cut-off is given here.", "data": [{"compound": "CCC/C=C\\C(=O)Nc1cc(Nc2nc(C)cc(-c3cn(C)c4ccccc34)n2)c(OC)cc1N(C)CCN(C)C", "values": [{"measurement": "Activity", "setting": "[1]", "result": 38.24, "unit": "%"}, {"measurement": "Activity", "setting": "[2]", "result": 39.81, "unit": "%"}, {"measurement": "Activity", "setting": "[3]", "result": 44.91, "unit": "%"}, {"measurement": "Ratio IC50", "setting": "[4]", "result": 191}, {"measurement": "Activity", "setting": "[5]", "result": "Active"}, {"measurement": "pIC50", "setting": "[6]", "result": 8.10}, {"measurement": "Activity", "setting": "[7]", "result": "Active"}, {"measurement": "Activity", "setting": "[8]", "result": 15.28, "unit": "%"}, {"measurement": "Activity", "setting": "[9]", "result": "Active"}, {"measurement": "Activity", "setting": "[10]", "result": "Active"}, {"measurement": "pIC50", "setting": "[11]", "result": 5.82}, {"measurement": "Activity", "setting": "[12]", "result": 39.55, "unit": "%"}, {"measurement": "Activity", "setting": "[13]", "result": "Active"}, {"measurement": "pIC50", "setting": "[14]", "result": 6.48}, {"measurement": "Activity", "setting": "[15]", "result": 56.78, "unit": "%"}, {"measurement": "Activity", "setting": "[16]", "result": 6.07, "unit": "%"}, {"measurement": "Activity", "setting": "[17]", "result": "Active"}, {"measurement": "Activity", "setting": "[18]", "result": 37.15, "unit": "%"}, {"measurement": "pIC50", "setting": "[19]", "result": 6.60}, {"measurement": "pIC50", "setting": "[20]", "result": 6.44}, {"measurement": "Activity", "setting": "[21]", "result": 22.24, "unit": "%"}, {"measurement": "Activity", "setting": "[22]", "result": "Dose-dependent effect"}]}]}
